# Test results published in BindingDB's records for doi:10.1021/acs.jmedchem.8b01327 (2019).
# Molecular target: Mu-type opioid receptor (Rattus norvegicus, UniProt P33535)
# Assay: Displacement of [3H]DAMGO from mu opioid receptor in rat brain membranes incubated for 45 mins by liquid scintillation counting method
# Method in brief: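 Rat brain membranes (cerebella removed; 0.3–0.5 mg protein) in 50 mM Tris-HCl, pH 7.4, were incubated 45 min at 35 °C with 1 nM [3H]DAMGO (MOR) or 0.5 nM [3H][Ile5,6]deltorphin II (DOR) plus varied test concentrations. Nonspecific binding was set with 10 μM naloxone. Samples were GF/C filtered, washed and scintillation counted. Ki was obtained by Cheng–Prusoff; duplicates, 3–4 experiments.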
# Sequence of Mu-type opioid receptor (P33535 whole entry): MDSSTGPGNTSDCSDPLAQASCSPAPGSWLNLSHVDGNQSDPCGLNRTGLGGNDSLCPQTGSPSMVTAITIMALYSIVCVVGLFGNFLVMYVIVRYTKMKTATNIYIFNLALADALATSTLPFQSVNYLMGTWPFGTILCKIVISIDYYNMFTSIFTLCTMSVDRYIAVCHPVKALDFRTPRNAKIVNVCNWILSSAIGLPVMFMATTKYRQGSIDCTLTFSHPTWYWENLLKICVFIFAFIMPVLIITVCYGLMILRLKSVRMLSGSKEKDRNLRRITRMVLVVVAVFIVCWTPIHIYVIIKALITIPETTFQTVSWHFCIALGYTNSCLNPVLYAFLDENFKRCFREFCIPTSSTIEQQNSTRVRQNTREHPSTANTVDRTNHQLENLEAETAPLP
compound,measurement,value
CO[C@@]12CC[C@@H](N[C@@H](CC(N)=O)C(=O)O)[C@@H]3Oc4c(O)ccc5c4[C@@]31CCN(C)[C@@H]2C5,Ki,1.3 nM
